Where a name gives a salt, the structure may show the parent alone.
Target: Thymidine phosphorylase (Escherichia coli K-12, UniProt P07650)
Assay: Inhibition of Escherichia coli Thymidine phosphorylase by spectrophotometry; call rule not given here
In short: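 E. coli TP (0.22 units) added to start a 1 ml reaction containing […] and inhibitor in 0.1 M potassium phosphate, pH 7.4. Loss of thymidine absorbance followed at 265 nm, 25 °C, in a thermostatted cuvette. IC50 obtained from inhibition curves by enzyme kinetics analysis.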

Chain of Thymidine phosphorylase (P07650 whole entry): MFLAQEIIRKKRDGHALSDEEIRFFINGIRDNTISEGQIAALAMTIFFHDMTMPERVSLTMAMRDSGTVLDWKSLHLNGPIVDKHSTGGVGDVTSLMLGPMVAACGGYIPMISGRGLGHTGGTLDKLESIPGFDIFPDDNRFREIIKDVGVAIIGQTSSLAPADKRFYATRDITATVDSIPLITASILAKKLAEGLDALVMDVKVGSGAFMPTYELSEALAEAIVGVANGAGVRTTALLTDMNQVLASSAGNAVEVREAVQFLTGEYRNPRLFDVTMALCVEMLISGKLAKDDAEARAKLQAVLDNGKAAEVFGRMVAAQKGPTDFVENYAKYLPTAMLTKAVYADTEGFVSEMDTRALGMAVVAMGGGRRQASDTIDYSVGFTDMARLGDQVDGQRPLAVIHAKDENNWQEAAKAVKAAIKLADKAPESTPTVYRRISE

SMILES	IC50 (read-out: IC50) [µM]	IC50
O=C1NC(=O)N(CCc2ccccc2)C1=O	103	–
CCOC(=O)CN1C(=O)C(=O)N(Cc2ccccc2)C1=O	342	–
CCOC(=O)CN1C(=O)C(=O)N(Cc2ccccc2C)C1=O	303	–
CCOC(=O)CN1C(=O)C(=O)N(CCc2ccccc2)C1=O	357	–
NC(=O)CCN1C(=O)C(=O)N(Cc2ccccc2)C1=O	106	–
Cc1ccccc1CN1C(=O)C(=O)N(CCC(N)=O)C1=O	88	–
NC(=O)CCN1C(=O)C(=O)N(CCc2ccccc2)C1=O	40	–
Cc1ccccc1CN1C(=O)C(=O)N(CC(=O)O)C1=O	236	–
O=C(O)CN1C(=O)C(=O)N(CCc2ccccc2)C1=O	85	–

The next lines start with the values.

IC50 (read-out: IC50) [µM]	IC50	SMILES
115	–	O=C1NC(=O)N(Cc2ccccc2)C1=O
128	–	Cc1ccccc1CN1C(=O)NC(=O)C1=O
117	–	O=C1NC(=O)N(Cc2cccc(Cl)c2)C1=O
292	–	CCOC(=O)CN1C(=O)C(=O)N(Cc2cccc(Cl)c2)C1=O
66	–	NC(=O)CCN1C(=O)C(=O)N(Cc2cccc(Cl)c2)C1=O
264	–	O=C(O)CN1C(=O)C(=O)N(Cc2ccccc2)C1=O
–	Active	O=C(O)CN1C(=O)C(=O)N(Cc2cccc(Cl)c2)C1=O
0.036	–	N=C1CCCN1Cc1[nH]c(=O)[nH]c(=O)c1Cl [TIPIRACIL HYDROCHLORIDE]

— ChEMBL document CHEMBL1759944, “Structure-activity relationship of 2,4,5-trioxoimidazolidines as inhibitors of thymidine phosphorylase” (Eur J Med Chem, 2011)
